{"source": "ChEMBL document CHEMBL1151708", "about": "“Isoflavonoid glycosides from the roots of Baphia bancoensis” (2008)", "format_in_all_cases": "functional", "key": {"Pseudomonas aeruginosa": {"system": "Pseudomonas aeruginosa", "assay": "Antibacterial activity against Pseudomonas aeruginosa ATCC 27853 after 18 hrs by liquid microdilution method", "settings": "ATCC 27853, 18 h", "how_it_was_run": "(§1)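 Broth microdilution MIC. Compound dissolved in MeOH at 512 µg/mL, serially diluted 2-fold in Mueller-Hinton medium to 1–128 µg/mL. Each dilution added to wells of Mueller-Hinton medium with standard inoculum; final MeOH below 6%. Plates sealed, agitated, incubated 37 °C, 18 h. MIC is the lowest concentration giving no colour change. Run in triplicate.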"}, "Escherichia coli": {"system": "Escherichia coli", "assay": "Antibacterial activity against Escherichia coli ATCC 25922 after 18 hrs by liquid microdilution method", "settings": "ATCC 25922, 18 h", "how_it_was_run": "as §1"}, "Staphylococcus aureus": {"system": "Staphylococcus aureus", "assay": "Antibacterial activity against Staphylococcus aureus ATCC 2523 after 18 hrs by liquid microdilution method", "settings": "ATCC 2523, 18 h", "how_it_was_run": "as §1"}, "Enterococcus faecalis": {"system": "Enterococcus faecalis", "assay": "Antibacterial activity against Enterococcus faecalis ATCC 29212 after 18 hrs by liquid microdilution method", "settings": "ATCC 29212, 18 h", "how_it_was_run": "as §1"}}}
{"smiles": "COc1ccc(-c2coc3cc(O[C@@H]4O[C@H](CO[C@@H]5O[C@@H](C)[C@H](O)[C@@H](O)[C@H]5O)[C@@H](O)[C@H](O)[C@H]4O)c(OC)c(OC)c3c2=O)cc1", "values": [{"measurement": "MIC", "setting": "Pseudomonas aeruginosa", "result": 196, "unit": "µM"}, {"measurement": "MIC", "setting": "Escherichia coli", "result": "> 196", "unit": "µM"}, {"measurement": "MIC", "setting": "Staphylococcus aureus", "result": 48.4, "unit": "µM"}, {"measurement": "MIC", "setting": "Enterococcus faecalis", "result": 48.4, "unit": "µM"}]}
{"smiles": "COc1ccc(-c2coc3cc(O)c(OC)c(OC)c3c2=O)cc1", "values": [{"measurement": "MIC", "setting": "Pseudomonas aeruginosa", "result": 195, "unit": "µM"}, {"measurement": "MIC", "setting": "Escherichia coli", "result": 390, "unit": "µM"}, {"measurement": "MIC", "setting": "Staphylococcus aureus", "result": 97.5, "unit": "µM"}, {"measurement": "MIC", "setting": "Enterococcus faecalis", "result": 97.5, "unit": "µM"}]}
{"smiles": "COc1ccc(-c2coc3cc(O[C@@H]4O[C@H](CO[C@@H]5O[C@@H](C)[C@H](O)[C@@H](O)[C@H]5O)[C@@H](O)[C@H](O[C@@H]5O[C@H](CO[C@@H]6O[C@@H](C)[C@H](O)[C@@H](O)[C@H]6O)[C@@H](O)[C@H](O)[C@H]5O)[C@H]4O)c(OC)c(OC)c3c2=O)cc1", "values": [{"measurement": "MIC", "setting": "Pseudomonas aeruginosa", "result": "> 135", "unit": "µM"}, {"measurement": "MIC", "setting": "Escherichia coli", "result": "> 135", "unit": "µM"}, {"measurement": "MIC", "setting": "Staphylococcus aureus", "result": "> 135", "unit": "µM"}, {"measurement": "MIC", "setting": "Enterococcus faecalis", "result": "> 135", "unit": "µM"}]}
